FXIIa inh = human FXIIa protease inhibitors, primary screen, biochemical, 1536-well; purified FXIIa, Boc-QGR-AMC fluorogenic substrate, 2 h; inhibition, % at 5 µM; 220,000 compounds, 0.3% hits; in the data active = inhibition above about 40%;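 also: 0% = enzyme with no compound and 100% = blank without enzyme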
thrombin 1536 = human alpha-thrombin inhibitors, primary screen, counter-screen for coagulation protease inhibitor project, biochemical, 1536-well, fluorogenic AMC substrate; 220,000 compounds, 0.26% hits; Prothrombin (Homo sapiens), P00734; Boc-VPR-AMC fluorogenic substrate cleavage; inhibition, % at 5 µM;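 active = inhibition at or above 40%; inactive = inhibition below 40%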;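 also: 0% = enzyme with no compound and 100% = wells without enzyme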
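Test system: human alpha-thrombin; medium: pH 7.5 Tris-saline with Tween 20; times: reaction at room temperature; signal: AMC fluorescence at 355 nm excitation and 460 nm emission; also added: Boc-VPR-AMC substrate, 15 µM final; dosing: one concentration per compound, 5 µM, with 0.2% DMSO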
Calb biofilm kill = clotrimazole potentiators killing C. albicans biofilm, primary screen, 4-compound mixtures; inhibition, % at 7.6 µM; 120,000 compounds, 0.02% hits; AID 1242, 2008; C. albicans biofilm persisters + clotrimazole, fluorescence viability; primary screen in compound mixtures of four per well;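 also: compounds exposed to preformed 24 h biofilms for 48 h; 0% = untreated biofilm control and 100% = clotrimazole plus chlorhexidine kill blank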
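Test system: C. albicans biofilms. Buffer or medium: RPMI/MOPS medium, pH 7.0. Timing: 48 h compound exposure at 37 °C. Technique: Alamar Blue fluorescence. Evaluation: percent inhibition of biofilm viability.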
FXIa inh = human FXIa protease inhibitors, primary screen, biochemical, 1536-well; 220,000 compounds, 0.14% hits; purified FXIa, Boc-Glu-Ala-Arg-AMC fluorogenic substrate; Coagulation factor XI (Homo sapiens), P03951; inhibition, % at 5 µM;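 active = inhibition of at least 40%; inactive = inhibition below 40%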;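 also: fluorescence of freed AMC excited at 355 nm; 0% = enzyme without compound and 100% = no enzyme blank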
Furin inhibitor = human furin inhibitors, primary screen, biochemical, fluorescence intensity | purified furin, fluorogenic substrate cleavage | inhibition, % at 20 µM or 30 µM | 220,000 compounds, 0.061% hits | AID 463115, 2010 | P09958; in the data active = inhibition above about 25%
Target sequence (P09958 108-714 limits assumed): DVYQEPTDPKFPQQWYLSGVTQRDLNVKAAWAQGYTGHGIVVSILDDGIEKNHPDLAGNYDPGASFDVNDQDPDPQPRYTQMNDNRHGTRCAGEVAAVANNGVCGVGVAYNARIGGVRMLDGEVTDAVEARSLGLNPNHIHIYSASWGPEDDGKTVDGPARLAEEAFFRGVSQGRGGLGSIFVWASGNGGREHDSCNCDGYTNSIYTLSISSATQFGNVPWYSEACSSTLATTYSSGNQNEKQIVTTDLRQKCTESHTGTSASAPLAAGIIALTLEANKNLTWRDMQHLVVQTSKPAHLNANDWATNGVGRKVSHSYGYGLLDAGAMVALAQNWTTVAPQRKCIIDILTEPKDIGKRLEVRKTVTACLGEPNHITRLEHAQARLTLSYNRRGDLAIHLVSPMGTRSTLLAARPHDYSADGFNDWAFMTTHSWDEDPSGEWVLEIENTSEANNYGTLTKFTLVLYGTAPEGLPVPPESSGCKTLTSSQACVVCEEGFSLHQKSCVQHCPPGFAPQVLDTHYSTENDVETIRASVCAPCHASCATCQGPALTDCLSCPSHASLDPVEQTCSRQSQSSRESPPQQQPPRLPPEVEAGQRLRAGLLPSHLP
hK5 inh = human KLK5 protease inhibitors, primary screen, biochemical, 1536-well | inhibition, % at 5 µM | 210,000 compounds, 0.59% hits | recombinant hK5, fluorogenic AMC substrate cleavage | Kallikrein-5 (Homo sapiens), Q9Y337;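 active = inhibition of 40% or more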;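 also: 0% = enzyme controls without compound and 100% = no-enzyme blanks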
Starred values were filed as active, the others as inactive; nt = no result shown. Compounds with a hit are over-represented: about 1.1% of the library has one in this group of screens.

SMILES | FXIIa inh | thrombin 1536 | Calb biofilm kill | FXIa inh | Furin inhibitor | hK5 inh
COC(=O)c1ccccc1NC(=O)CN1CCC(C)CC1 | 3 | -7 | 6 | 1 | -15 | -4
COc1ccc(N(Cc2cc3ccccc3[nH]c2=O)C(=O)C2CCCO2)cc1 (centres undefined) | 7 | 2 | nt | 0 | -12 | 5
O=C(NCc1ccccc1)c1sc(=S)n2c1[nH]c(=O)c1ccccc12 | 16 | 25 | nt | 16 | -28 | 43*
Cc1ccc(C(=O)Nn2cnnc2)cc1S(=O)(=O)N1CCOCC1 | 12 | 5 | 16 | 3 | -33 | 4
Cc1ccsc1/C=N/NC(=O)c1ccc2c(c1)OCCO2 | 46* | 30 | 8 | 39 | 11 | 18
Cc1ccc(Cn2nc(C)c(NC(=O)c3nn(C)cc3Cl)c2C)cc1 | 13 | 4 | 16 | 7 | 25* | -8
Cc1ccc(C(=O)ONc2ccc(N=O)cc2)cc1 | 44* | 1 | nt | 8 | -11 | -8
Cc1ccc(-c2noc(CN3CCC(C(N)=O)CC3)n2)cc1 | 26 | 104* | nt | 2 | -20 | 86*
CC(C)OC(=O)c1ccc(N)cc1 | 7 | -8 | 25 | -1 | -17 | 4
COc1ccccc1NC(=O)Nc1ccccc1C(=O)NCCCN1CCOCC1 | 6 | 3 | 7 | -6 | -2 | 3
CCn1c(C)nc2cc(C(=O)N/N=C/c3ccc(N4CCOCC4)cc3)ccc21 | 4 | -1 | 10 | -2 | -17 | 0
O=C1C=C(c2ccc(Cl)cc2)OC2(CCCC2)O1 | 13 | -4 | nt | -2 | 29* | 11
CS(=O)(=O)c1[nH]nc(-c2ccccc2)c1C#N | 3 | -6 | 14 | -18 | -23 | 2
CCCCc1[nH]c(=O)c(C#N)c2c1CSC(C)(C)C2 | 4 | -8 | nt | -3 | -11 | -38
N#C/C(=C/c1cccn1-c1cccc(C(=O)O)c1)c1ccc(F)cc1 | 11 | 5 | 18 | 5 | 0 | -3
C(#Cc1ccccc1)C[N+]1(CC#Cc2cccc3ccccc23)CCOCC1 | 9 | -9 | 45* | 8 | -13 | 2
COC(=O)CNC(=O)C(Cc1c[nH]c2ccccc12)NC(=O)OC(C)(C)C (centres undefined) | 18 | 22 | nt | 0 | -6 | 44*
CCOCC(=O)Nc1cc(C(=O)Nc2ccc(F)cc2)ccc1Cl | 12 | -4 | 30 | -1 | -24 | 5
CC(=O)c1ccc2c(c1)Nc1ccccc1S2 | 1 | -3 | nt | -5 | -21 | 15
Cc1ccc(S(=O)(=O)CCC(=O)OCC(=O)Nc2ncc(Cl)cc2Cl)cc1 | 14 | 5 | nt | 4 | -28 | -9
C/C(N)=C(/C#N)C(=O)CSc1nc2cc(Cl)ccc2s1 | 3 | 41* | nt | -12 | -6 | -23
COc1ccc(N2CCN(C(=O)CSc3nnc(NC(=O)C4CCC4)s3)CC2)cc1 | 8 | -12 | 32 | -6 | -27 | -2
COc1ccc(C(=O)Nc2ccc(N3CCN(c4ccc(OC)cc4)CC3)c(C#N)c2)cc1 | 3 | 15 | nt | 47* | -34 | 27
Cc1ccc(N2C(=S)NC3c4ccccc4OC2(C)C3C(=O)N(C)C)cc1 (centres undefined) | 15 | 44* | 5 | 0 | -28 | 5
O=C(CCC1CCCN(c2ncccn2)C1)N1CCN(c2ccccn2)CC1 (centres undefined) | 13 | 0 | 25 | 5 | -4 | 2
SMILES | FXIIa inh | thrombin 1536 | Calb biofilm kill | FXIa inh | Furin inhibitor | hK5 inh
CCOC(=O)C1CCN(c2ccc(Cl)nn2)CC1 | 0 | 3 | 30 | -1 | -19 | -13
COc1ccc(/C=N/NC(=O)c2ccc(CN3C(=O)c4cccc5cccc3c45)cc2)cc1O | 12 | 0 | 13 | 4 | -21 | nt
Cn1c(/C(C#N)=C/C2CC=CCC2)nc2ccccc21 (centres undefined) | 6 | 7 | nt | 3 | -24 | 47*
Cc1ccc(Nc2cc(=O)[nH]c(=O)[nH]2)c(C)c1 | 10 | -2 | nt | 1 | -20 | -12
O=c1c(Cl)c(Cl)cnn1Cc1ccc(F)cc1 | 52* | 22 | 34 | 38 | -7 | 28
O=C(NNC1=NCCCCC1)Nc1cccc(Cl)c1 | 42* | 40* | 12 | 47* | -3 | 24
Cc1ccc(C(=O)Cn2nc(C)c([N+](=O)[O-])c2C)c(C)c1 | 12 | -4 | 7 | -2 | -4 | 4
CCCCOP(=O)(c1ccc(N(C)C)cc1)C(Nc1ccccc1)c1ccccc1 (centres undefined) | 1 | -4 | 13 | 0 | 16 | -13
CCn1c(C)c(P(c2ccccc2)c2ccccc2)[n+]2ccccc12 | 6 | -25 | 25 | -5 | -24 | -5
CC(=O)Nc1ccc(NS(=O)(=O)c2ccc(C)cc2)cc1[N+](=O)[O-] | 4 | -5 | 10 | -13 | 12 | 47*
COC(=O)c1nc(NC(C)=O)n[nH]1 | 48* | 25 | nt | 0 | -6 | 5
COC(=O)CN1C(=O)N/C(=C/c2ccccc2OC)C1=O | 7 | nt | 7 | 0 | 15 | -7
O=C(Cn1[nH]c(=O)c2ccccc2c1=O)NNC(=O)c1ccccc1 | 6 | 5 | 16 | 0 | -13 | 2
Cn1c(=O)c2c(nc(SCC(=O)N3CCc4ccccc43)n2Cc2ccc(F)cc2)n(C)c1=O | nt | nt | nt | nt | 28* | nt
O=C(COc1cc(Cl)c(Cl)cc1Cl)N1CCN(c2ccccn2)CC1 | 29 | 54* | 10 | 32 | -3 | 24
CCCOP(=O)(c1ccc(N(C)C)cc1)C(O)c1ccncc1 (centres undefined) | 15 | 66* | nt | 11 | -28 | 15
O=C1C=C(c2ccccc2)OC2(CCCC2)O1 | 9 | -3 | nt | 1 | -16 | 2
CN(C)c1cccc(C(=O)n2cc(C(=O)c3cc(F)ccc3O)cn2)c1 | 41* | 16 | nt | 4 | -16 | 32
Cc1ccccc1NC(=O)c1cccc2nc3ccccc3nc12 | 44* | 1 | nt | 13 | -33 | 14
Cc1cccc(CN(C(=S)Nc2c(C)cccc2C)c2cccnc2)c1 | 13 | -4 | 10 | 6 | 3 | 1

Screening results (PubChem)
